Laboratory results reported in ChEMBL document CHEMBL4613289, “Pharmacophore-Based Design of New Chemical Scaffolds as Translational Readthrough-Inducing Drugs (TRIDs)” (ACS Med Chem Lett, 2020).
Active and inactive are the calls of the source. The rule behind the calls is not given here.

What was measured:
Format in all cases: cell-based
HeLa = experiment: Induction of read through activity at CFTR gene premature termination codon UGA transfected in human HeLa cells assessed as increase in luciferase activity at 12 uM incubated for 24 hrs by steady-glo luciferase reporter gene assay
Outline: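 HeLa cells were transiently transfected with pFLuc-opal (UGA stop) and treated for 24 h at 12 μM, with 12 μM PTC124 as reference. FLuc activity was then measured. pFLuc-WT transfected cells served as the positive control and untreated pFLuc-opal cells as the negative control.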

Homo sapiens = species on record: Homo sapiens; experiment: Induction of mutation read through activity at human CFTR G542X mutant premature termination codon UGA transfected in FRT cells assessed as increase in CFTR protein expression at 12 uM incubated for 24 hrs by DAPI-staining based immunofluorescence microscopic analysis
Outline: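 FRT cells stably carrying pTracer vectors with human G542X-CFTR or WT-CFTR cDNA were exposed to 12 μM compound for 24 h. CFTR was detected by immunofluorescence microscopy, with membrane stained red and nuclei stained with DAPI. Untreated G542X cells served as the negative control.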

[1] = Cytotoxicity against rat FRT cells at 12 uM after 24 to 72 hrs by trypan blue staining based assay
Outline: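 Wild-type CFTR FRT cells treated with 12 μM compound, with 12 μM PTC124 as the control. Percentages of live and dead cells and cell proliferation were scored at 24, 48 and 72 h after treatment.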

| Structure (SMILES) | Activity (HeLa) | Activity (Homo sapiens) | Activity [1] |
| --- | --- | --- | --- |
| COC(=O)c1csc(COc2cc(Cl)cc(Cl)c2)n1 | Active | Active | Non-Toxic |
| O=C(O)c1cccc(-c2noc(-c3ccccc3F)n2)c1 [ATALUREN] | Active |  | Non-Toxic |
| COC(=O)c1ccc2nc(-c3cc(Cl)cc(Cl)c3)oc2c1 | Active |  | Non-Toxic |
| O=S(=O)(Oc1ccc(F)cc1F)c1cccc(S(=O)(=O)Oc2ccc(F)cc2F)c1 | Active |  | Non-Toxic |
| O=C(O)c1ccc2nc(-c3ccccc3Cl)[nH]c2c1 | Active | Active | Non-Toxic |
